Assay results published in ChEMBL document CHEMBL1133540, “4-Aminoquinolines: novel nociceptin antagonists with analgesic activity” (J Med Chem, 2000).

Assays:
[1] = target: T1, Nociceptin receptor (Homo sapiens, UniProt P41146); assay: Compound was evaluated for its ability to displace [3H]nociceptin ( 0.5 nM ) binding from Opioid receptor like 1 expressed in HeLa cells; assay type: cell-based
Procedure, shortened: (§1)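 Membranes from HeLa cells expressing human ORL1 (25 μg protein/mL) in 50 mM Tris pH 8.5 with 2 mM EDTA, 0.1 mM p-aminophenylmethanesulfonyl fluoride and 2 mg/mL BSA. Incubated 30 min at room temperature with 0.5 nM [3H]nociceptin and varied compound concentrations. Bound radioactivity was collected by filtration and counted by scintillation. Nonspecific binding was set with 1 μM unlabeled nociceptin. Ki reported as mean ± SE, n=3-6.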

[2] = target: T1, Nociceptin receptor; assay: Percent inhibition of [3H]nociceptin ( 0.5 nM ) binding at 10 uM
Procedure, shortened: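 Single-point test at 10 μM compound against 0.5 nM [3H]nociceptin binding to human ORL1 in HeLa cell membranes. Buffer was Tris pH 8.5 with EDTA, protease inhibitor and BSA; incubation 30 min at room temperature. Filtration and scintillation counting. Specific binding = total minus binding in 1 μM unlabeled nociceptin. Read-out was percent inhibition.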

[3] = target: T1, Nociceptin receptor; assay: Ability to displace [3H]nociceptin ( 0.5 nM ) binding from Opioid receptor like 1 expressed in HeLa cells.; assay type: cell-based
Procedure, shortened: as §1, with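 “nociceptin.” for “nociceptin. Ki reported as mean ± SE, n=3-6.”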

[4] = Effect of compound on nociceptin-induced allodynia :Values are the mean ( SE of allodynia score at 20 min. significantly different from control (nociceptin alone) by the Mann-Whitney U-test.; assay type: functional
[5] = target: Delta-type opioid receptor (Homo sapiens, UniProt P41143); assay: Inhibition of [3H]naltrindole (0.55 nM) binding from human Opioid receptor delta 1 expressed in CHO-K1 cells.; assay type: cell-based
Sequence of Delta-type opioid receptor (P41143 whole entry): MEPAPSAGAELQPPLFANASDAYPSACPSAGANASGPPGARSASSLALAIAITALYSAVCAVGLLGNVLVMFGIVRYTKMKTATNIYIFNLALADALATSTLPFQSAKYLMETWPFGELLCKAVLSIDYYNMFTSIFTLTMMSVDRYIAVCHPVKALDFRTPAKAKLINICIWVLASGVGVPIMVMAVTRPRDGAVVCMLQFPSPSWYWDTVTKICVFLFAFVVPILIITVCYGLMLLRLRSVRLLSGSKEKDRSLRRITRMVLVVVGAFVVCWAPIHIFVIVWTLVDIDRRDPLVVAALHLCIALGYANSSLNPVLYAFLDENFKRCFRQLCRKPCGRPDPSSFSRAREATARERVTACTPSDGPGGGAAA
Procedure, shortened: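 Human δ-opioid receptor from CHO-K1 membranes in 50 mM Tris-HCl pH 7.4, 5 mM MgCl2, 10% sucrose. Incubated 1 h at room temperature with 0.55 nM [3H]naltrindole and varied compound concentrations. Filter-bound radioactivity counted. 10 μM naloxone defined nonspecific binding. Ki as mean ± SE, n=3.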

[6] = target: Kappa-type opioid receptor (Homo sapiens, UniProt P41145); assay: Inhibition of [3H][…] (0.55 nM) binding from human Opioid receptor kappa 1
Sequence of Kappa-type opioid receptor (P41145 whole entry): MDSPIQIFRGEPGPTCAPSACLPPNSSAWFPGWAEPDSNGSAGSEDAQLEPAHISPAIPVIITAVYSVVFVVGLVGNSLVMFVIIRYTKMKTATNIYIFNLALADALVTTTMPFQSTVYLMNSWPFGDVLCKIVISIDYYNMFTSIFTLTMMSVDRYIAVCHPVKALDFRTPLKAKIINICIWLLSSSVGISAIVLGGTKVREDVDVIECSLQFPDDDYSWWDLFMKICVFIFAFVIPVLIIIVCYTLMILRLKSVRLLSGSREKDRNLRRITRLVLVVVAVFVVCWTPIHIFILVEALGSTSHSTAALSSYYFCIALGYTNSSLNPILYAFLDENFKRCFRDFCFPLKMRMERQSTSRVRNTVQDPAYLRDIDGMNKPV

[7] = target: Mu-type opioid receptor (Homo sapiens, UniProt P35372); assay: Inhibition of [3H]diprenorphine (0.33 nM) binding from human Opioid receptor mu 1 expressed in CHO-K1 cells.; assay type: cell-based
Sequence of Mu-type opioid receptor (P35372 whole entry): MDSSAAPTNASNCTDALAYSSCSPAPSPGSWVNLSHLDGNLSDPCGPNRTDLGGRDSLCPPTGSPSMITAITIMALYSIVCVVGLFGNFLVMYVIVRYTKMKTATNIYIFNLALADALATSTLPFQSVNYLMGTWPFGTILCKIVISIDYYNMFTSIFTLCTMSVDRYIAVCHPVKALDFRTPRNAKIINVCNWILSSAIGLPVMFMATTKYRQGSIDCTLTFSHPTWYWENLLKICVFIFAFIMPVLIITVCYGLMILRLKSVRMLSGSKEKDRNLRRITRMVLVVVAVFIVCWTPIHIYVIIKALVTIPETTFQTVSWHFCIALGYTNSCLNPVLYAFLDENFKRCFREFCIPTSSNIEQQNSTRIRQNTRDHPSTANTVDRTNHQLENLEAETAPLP
Procedure, shortened: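 CHO-K1 membranes expressing human μ-opioid receptor in 50 mM Tris-HCl pH 7.4 with 5 mM MgCl2 and 10% sucrose. Incubated 2.5 h at room temperature with 0.33 nM [3H]diprenorphine over a compound concentration range. Filtration and scintillation counting. Nonspecific binding defined with 10 μM naloxone. Ki given as mean ± SE, n=3.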

[8] = Effect of compound on nociceptin-induced allodynia :Values are the mean ( SE of allodynia score at 20 min.; assay type: functional
Procedure, shortened: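 Male ICR mice, 4 weeks old, unanesthetized; nociceptin (50 pg/5 μL) injected intrathecally. Test compound 0.3 mg/kg suspended in 0.5% methyl cellulose, or vehicle as control, given orally 60 min before nociceptin. Allodynia score read at 20 min; mean ± SE, n = 9; Mann–Whitney U-test versus nociceptin-alone control.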

T1 sequence (P41146 whole entry): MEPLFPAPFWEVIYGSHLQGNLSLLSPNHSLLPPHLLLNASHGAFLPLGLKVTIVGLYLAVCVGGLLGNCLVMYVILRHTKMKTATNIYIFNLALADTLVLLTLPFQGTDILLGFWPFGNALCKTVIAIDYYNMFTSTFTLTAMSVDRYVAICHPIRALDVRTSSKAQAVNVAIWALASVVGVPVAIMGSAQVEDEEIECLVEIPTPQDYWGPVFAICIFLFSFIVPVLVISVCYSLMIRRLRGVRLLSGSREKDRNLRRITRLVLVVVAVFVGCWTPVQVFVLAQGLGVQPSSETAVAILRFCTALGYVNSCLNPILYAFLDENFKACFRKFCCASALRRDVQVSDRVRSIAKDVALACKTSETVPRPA

Row | Structure (SMILES) | inhibition [2] [%] | Ki [3] [µM] | also measured
1 | Cc1cc(N)c2cc(NC(=O)c3ccccc3COc3ccccc3)ccc2n1 | 93.6 | – | Ki [1]: 0.0507 µM
2 | CCc1cc(N)c2cc(NC(=O)c3ccccc3COc3ccc(Cl)cc3)ccc2n1 | – | 0.0018 | –
3 | Cc1cc(N)c2cc(NC(=O)c3ccccc3COc3ccc(Cl)cc3)ccc2n1 | – | 0.0022 | –
4 | Cc1cc(N)c2cc(NC(=O)c3ccc(CCc4ccccc4)cc3)ccc2n1 | 48.4 | – | –
5 | Cc1cc(N)c2cc(NC(=O)c3ccccc3COc3cccc(Cl)c3)ccc2n1 | – | 0.0204 | –
6 | Cc1cc(N)c2cc(NC(=O)c3ccccc3COc3ccc(O)cc3)ccc2n1 | – | 0.0467 | –
7 | Cc1cc(N)c2cc(NC(=O)c3ccccc3COc3ccc(C(F)(F)F)cc3)ccc2n1 | – | 0.0018 | –
8 | Cc1cc(N)c2cc(NC(=O)c3ccccc3CCCc3ccccc3)ccc2n1 | 98 | 0.121 | –
9 | Cc1cc2ccc(NC(=O)c3ccccc3COc3ccc(Cl)cc3)cc2c(N)n1 | – | 0.0373 | –
10 | Cc1cc(N)c2cc(NC(=O)c3ccccc3-c3ccccc3)ccc2n1 | 51.7 | 0.369 | –
11 | Cc1ccc(OCc2ccccc2C(=O)Nc2ccc3nc(C)cc(N)c3c2)cc1 | – | 0.007 | –
12 | Cc1cc(N)c2cc(NC(=O)c3ccccc3COc3ccc(N)cc3)ccc2n1 | – | 0.0824 | –
13 | CC(C)C[C@H](NC(=O)[C@H](CCCCN)NC(=O)[C@H](CCCN=C(N)N)NC(=O)[C@H](C)NC(=O)[C@H](CO)NC(=O)[C@H](CCCCN)NC(=O)[C@H](CCCN=C(N)N)NC(=O)[C@H](C)NC(=O)CNC(=O)[C@@H](NC(=O)[C@H](Cc1ccccc1)NC(=O)CNC(=O)CNC(=O)[C@@H](N)Cc1ccccc1)[C@@H](C)O)C(=O)N[C@@H](C)C(=O)N[C@@H](CC(N)=O)C(=O)N[C@@H](CCC(N)=O)C(=O)O.CCc1ccc(OCc2ccccc2C(=O)Nc2ccc3nc(C)cc(N)c3c2)cc1 | – | – | Allodynia score [4]: < 3.11
14 | CCc1ccc(OCc2ccccc2C(=O)Nc2ccc3nc(C)cc(N)c3c2)cc1 | – | 0.0082 | Ki [5]: 8.65 µM; Ki [6]: 1.06 µM; Ki [7]: 0.103 µM
15 | Cc1cc(N)c2cc(NC(=O)c3ccccc3Cc3ccccc3)ccc2n1 | 45.4 | – | –
16 | Cc1ccc(CCc2ccccc2C(=O)Nc2ccc3nc(C)cc(N)c3c2)cc1 | – | 0.0885 | –
17 | CC(C)C[C@H](NC(=O)[C@H](CCCCN)NC(=O)[C@H](CCCNC(=N)N)NC(=O)[C@H](C)NC(=O)[C@H](CO)NC(=O)[C@H](CCCCN)NC(=O)[C@H](CCCNC(=N)N)NC(=O)[C@H](C)NC(=O)CNC(=O)[C@@H](NC(=O)[C@H](Cc1ccccc1)NC(=O)CNC(=O)CNC(=O)[C@@H](N)Cc1ccccc1)[C@@H](C)O)C(=O)N[C@@H](C)C(=O)N[C@@H](CC(N)=O)C(=O)N[C@@H](CCC(N)=O)C(=O)O | – | – | Allodynia score [8]: 7.11
18 | Cc1cc(N)c2cc(NC(=O)c3ccccc3COc3ccc(Br)cc3)ccc2n1 | – | 0.0026 | –
19 | Cc1cc(N)c2cc(NC(=O)c3ccccc3CCc3ccccc3)ccc2n1 | 90.5 | – | Ki [1]: 0.0799 µM
20 | Cc1cc(N)c2cc(NC(=O)c3ccccc3)ccc2n1 | 32.9 | – | –
21 | CCCc1cc(N)c2cc(NC(=O)c3ccccc3COc3ccc(Cl)cc3)ccc2n1 | – | 0.0018 | –
22 | Cc1cc(N)c2cc(NC(=O)c3cccc(CCc4ccccc4)c3)ccc2n1 | 23 | – | –
23 | Nc1ccnc2ccc(NC(=O)c3ccccc3COc3ccc(Cl)cc3)cc12 | – | 0.0856 | –
